ChEMBL document CHEMBL1122649, “3-Alkyl-2-aryl-3H-naphth[1,2-d]imidazoles, a novel class of nonacidic antiinflammatory agents” (J Med Chem, 1984)

Experiments:
Rattus norvegicus [1] = assay: Antiinflammatory activity measured as the percentage inhibition of edema in carrageenan induced rat paw after peroral administration of 200 mg/kg of compound; type: functional; details: route oral
Summary of the method: (§1)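 Female Wistar rats (120–150 g), 10 per dose, dosed orally with an aqueous suspension in 0.5% methocel (10 mL/kg) 1 h before 0.05 mL of 1% carrageenin in saline was injected into the right hind paw aponeurosis. Paw volume was read plethysmographically at injection and 4 h later. Inhibition is given relative to vehicle controls. Screening dose 200 mg/kg; 100 mg/kg was tested when inhibition exceeded 30%. Student's t test.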

Rattus norvegicus [2] = assay: Antiinflammatory activity was measured as the percentage inhibition of edema in carrageenan induced rat paw after peroral administration of 100 mg/kg of compound; type: functional; details: route oral; summary of the method: as §1
Rattus norvegicus [3] = species on record: Rattus norvegicus; assay: Compound was evaluated for its analgesic activity by Randall-Selitto test in comparison with that of Aspirine; type: functional
Summary of the method: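 Randall–Selitto pain threshold, measured on the inflamed right hind paw of male Wistar rats (170–200 g), 10 per dose. Edema was induced with 0.1 mL of 20% yeast suspension in saline. Oral dosing in 0.5% methocel (10 mL/kg), highest dose one-fifth of LD50, then scaling down through 100, 50, 20, 10, 5 and 2 mg/kg. Threshold read before dosing, then hourly for 6 h. Potency expressed relative to aspirin = 1.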

Rattus norvegicus [4] = species on record: Rattus norvegicus; assay: Compound was evaluated for its antipyretic activity by antipyresis effect in comparison with that of Aspirin.; type: functional
Summary of the method: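 Male Sprague-Dawley rats (120–150 g), 6 per dose, starved 18 h and kept at 24 °C; rats above 38 °C were excluded. Fever was induced by subcutaneous 1 mL of filtered 5% peptone preincubated 48 h at 37 °C. Oral doses as in the analgesic test (top dose one-fifth of LD50, stepping down). Rectal thermocouple readings from 4 h after injection, then hourly for 4 h. Activity relative to aspirin = 1.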

Rattus norvegicus [5] = assay: (§2) Compound was evaluated for its antiinflammatory activity by adjuvant-induced polyarthritis test in rats at a dosage of 200 mg/kg administered orally; type: functional; details: route oral
Summary of the method: (§3)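 Female Wistar rats (130–150 g), 8 per dose. Killed Mycobacterium butyricum (0.6 mg in 0.1 mL mineral oil) was injected into the right hind plantar aponeurosis. Oral dosing in 0.5% methocel, once daily, curative scheme from day 14 to day 27. Read-outs: percent change in hind-paw volume versus controls; Newbould 0–4 lesion scores for front paws, tail and ears; plasma inflammation units by nephelometric turbidity before and after 30 min at 56 °C on day 27.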

Rattus norvegicus [6] = assay: Compound was evaluated for its antiinflammatory activity in the cotton pellet induced granuloma(CPG) in normal rats at the dose 200 mg/kg p.o.; type: functional; details: route oral
Summary of the method: (§4)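 Male Wistar rats (150–180 g), 7 per group. Two sterile 50 mg cotton pellets were implanted subcutaneously in the interscapular region under ether. Oral dosing in 0.5% methocel (10 mL/kg) daily for 6 days, starting 6 h after surgery. Animals were killed 24 h after the last dose; pellets with granuloma were dried 24 h at 80 °C. Percent inhibition versus vehicle controls.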

Rattus norvegicus [7] = assay: as §2; type: functional; parameters: unit not given beside the values; details: route oral; summary of the method: as §3
Rattus norvegicus [8] = assay: Compound was evaluated for its gastroulcerogenic effect in rats at a peroral dose of 200 mg/kg, P<0.05.; type: functional; details: route oral
Rattus norvegicus [9] = assay: Compound was evaluated for its antiinflammatory activity in the cotton pellet induced granuloma(CPG) in normal rats at the dose 3 mg/kg p.o.; details: po, read-out: Inhibition
Rattus norvegicus [10] = assay: Compound was evaluated for its antiinflammatory activity by adjuvant-induced polyarthritis test in rats at a dosage of 1 mg/kg administered orally; type: functional; details: route oral; summary of the method: as §3
Rattus norvegicus [11] = assay: Compound was evaluated for its gastroulcerogenic effect in rats at a peroral dose of 200 mg/kg; type: functional; details: route oral
Rattus norvegicus [12] = assay: (§5) Compound was evaluated for its antiinflammatory activity by adjuvant-induced polyarthritis test in rats at a dosage of 100 mg/kg administered orally; type: functional; details: route oral; summary of the method: as §3
Rattus norvegicus [13] = assay: Compound was evaluated for its antiinflammatory activity in the cotton pellet induced granuloma(CPG) in normal rats at the dose 100 mg/kg p.o.; type: functional; details: route oral; summary of the method: as §4
Rattus norvegicus [14] = assay: as §5; type: functional; parameters: unit not given beside the values; details: route oral; summary of the method: as §3

## Cc1cc(-c2nc3c4ccccc4ccc3n2C)cc(C)c1N(C)C
Rattus norvegicus [1]
  inhibition in vivo at 200 mg/kg: 14%

## Cn1c(-c2ccccc2O)nc2c3ccccc3ccc21
Rattus norvegicus [1]
  inhibition in vivo at 200 mg/kg: 1%

## Cl.Cl.Cn1c(-c2cccnc2)nc2c3ccccc3ccc21
Rattus norvegicus [1]
  inhibition in vivo at 200 mg/kg: 12%

## CC(=O)Nc1ccc(-c2nc3c4ccccc4ccc3n2C)cc1
Rattus norvegicus [2]
  inhibition in vivo at 100 mg/kg: 29%
Rattus norvegicus [1]
  inhibition in vivo at 200 mg/kg: 35%

## Cn1c(-c2ccc(O)cc2)nc2c3ccccc3ccc21
Rattus norvegicus [1]
  inhibition in vivo at 200 mg/kg: 4%

## COc1cccc(-c2nc3c4ccccc4ccc3n2C)c1
Rattus norvegicus [1]
  inhibition in vivo at 200 mg/kg: 21%

## CCOc1ccc(-c2nc3c4ccccc4ccc3n2C)cc1
Rattus norvegicus [3]
  Activity: 0.3
Rattus norvegicus [4]
  Activity: 2.2
Rattus norvegicus [5]
  Arthritis scores: 43
  Inflammation units: 60
Rattus norvegicus [6]
  inhibition in vivo at 200 mg/kg: 40%
Rattus norvegicus [2]
  inhibition in vivo at 100 mg/kg: 37%
Rattus norvegicus [1]
  inhibition in vivo at 200 mg/kg: 45%
Rattus norvegicus [7]
  Mean volume of hind paws: 25
Rattus norvegicus [8]
  Ulcerogenic index: 0.21

## CCC(CC)n1c(-c2ccc(OC)cc2)nc2c3ccccc3ccc21
Rattus norvegicus [1]
  inhibition in vivo at 200 mg/kg: 11%

## COc1ccc2c(c1)c(CC(=O)O)c(C)n2C(=O)c1ccc(Cl)cc1 [INDOMETHACIN]
Rattus norvegicus [3]
  Activity: 34
Rattus norvegicus [4]
  Activity: 15.4
Rattus norvegicus [9]
  inhibition in vivo at 3 mg/kg: 41%
Rattus norvegicus [10]
  Arthritis scores: 65
  Inflammation units: 82
  Mean volume of hind paws: 52
Rattus norvegicus [8]
  Ulcerogenic index: 1.5

## Cn1c(-c2ccc[nH]2)nc2c3ccccc3ccc21
Rattus norvegicus [1]
  inhibition in vivo at 200 mg/kg: 1%

## COc1ccc(-c2nc3c4ccccc4ccc3n2C2CC2)cc1
Rattus norvegicus [3]
  Activity: 0.7
Rattus norvegicus [4]
  Activity: 0.8
Rattus norvegicus [6]
  inhibition in vivo at 200 mg/kg: 11%
Rattus norvegicus [2]
  inhibition in vivo at 100 mg/kg: 53%
Rattus norvegicus [1]
  inhibition in vivo at 200 mg/kg: 56%
Rattus norvegicus [11]
  Ulcerogenic index: 0.29

## COc1ccc(-c2nc3c4ccccc4ccc3n2CCO)cc1
Rattus norvegicus [1]
  inhibition in vivo at 200 mg/kg: 11%

## Cn1c(-c2ccc3c(c2)OCO3)nc2c3ccccc3ccc21
Rattus norvegicus [1]
  inhibition in vivo at 200 mg/kg: 28%

## COc1ccc(-c2nc3c4ccccc4ccc3n2C(C)(C)C)cc1
Rattus norvegicus [1]
  inhibition in vivo at 200 mg/kg: 19%

## COc1ccccc1-c1nc2c3ccccc3ccc2n1C
Rattus norvegicus [1]
  inhibition in vivo at 200 mg/kg: 0%

## COc1ccc(-c2nc3c4ccccc4ccc3n2C)cc1C
Rattus norvegicus [2]
  inhibition in vivo at 100 mg/kg: 24%
Rattus norvegicus [1]
  inhibition in vivo at 200 mg/kg: 35%

## Cn1c(-c2ccncc2)nc2c3ccccc3ccc21
Rattus norvegicus [3]
  Activity: 2.4
Rattus norvegicus [4]
  Activity: 1.4
Rattus norvegicus [5]
  Arthritis scores: 10
  Inflammation units: 3
Rattus norvegicus [6]
  inhibition in vivo at 200 mg/kg: 33%
Rattus norvegicus [2]
  inhibition in vivo at 100 mg/kg: 44%
Rattus norvegicus [1]
  inhibition in vivo at 200 mg/kg: 63%
Rattus norvegicus [7]
  Mean volume of hind paws: 20
Rattus norvegicus [11]
  Ulcerogenic index: 0.31

## CCCn1c(-c2ccc(OC)cc2)nc2c3ccccc3ccc21
Rattus norvegicus [1]
  inhibition in vivo at 200 mg/kg: 20%

## CC(=O)Oc1ccc(-c2nc3c4ccccc4ccc3n2C)cc1
Rattus norvegicus [1]
  inhibition in vivo at 200 mg/kg: 8%

## Cn1c(-c2cccs2)nc2c3ccccc3ccc21
Rattus norvegicus [3]
  Activity: 1
Rattus norvegicus [4]
  Activity: 0.9
Rattus norvegicus [5]
  Arthritis scores: 24
  Inflammation units: 18
Rattus norvegicus [6]
  inhibition in vivo at 200 mg/kg: 31%
Rattus norvegicus [2]
  inhibition in vivo at 100 mg/kg: 31%
Rattus norvegicus [1]
  inhibition in vivo at 200 mg/kg: 40%
Rattus norvegicus [7]
  Mean volume of hind paws: 23
Rattus norvegicus [11]
  Ulcerogenic index: 0.12

## Cc1cc(-c2nc3c4ccccc4ccc3n2C)ccc1N(C)C
Rattus norvegicus [3]
  Activity: 2.8
Rattus norvegicus [4]
  Activity: 10.5
Rattus norvegicus [12]
  Arthritis scores: 69
  Inflammation units: 84
Rattus norvegicus [13]
  inhibition in vivo at 100 mg/kg: 38%
Rattus norvegicus [2]
  inhibition in vivo at 100 mg/kg: 64%
Rattus norvegicus [1]
  inhibition in vivo at 200 mg/kg: 69%
Rattus norvegicus [11]
  Ulcerogenic index: 0.21
Rattus norvegicus [14]
  Mean volume of hind paws: 42
